{
  "source": "paper PMC9868104",
  "about": "(Cell chemical biology, 2022)",
  "key": {"[1]": {"test_system": "STING signaling (STING, pTBK1, pIRF3)", "assay": "STING, pTBK1 and pIRF3 western blot in CT-26 cells", "type": "cell-based, mouse", "procedure,_shortened": "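Lysates were made in HEPES/Triton buffer with TCEP, protease and phosphatase inhibitors and 30 μM pan-PARP inhibitor, normalized by Bradford, and run on SDS-PAGE and nitrocellulose. Blots were probed overnight at 4°C for STING, phospho-TBK1 Ser172 and phospho-IRF3 Ser396 (1:1000 for both phospho antibodies), with tubulin as loading control, and read by HRP chemiluminescence.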"}, "[2]": {"molecular_target": "T1, PARP1 (Homo sapiens, UniProt P09874)", "T1 sequence (P09874 whole entry)": "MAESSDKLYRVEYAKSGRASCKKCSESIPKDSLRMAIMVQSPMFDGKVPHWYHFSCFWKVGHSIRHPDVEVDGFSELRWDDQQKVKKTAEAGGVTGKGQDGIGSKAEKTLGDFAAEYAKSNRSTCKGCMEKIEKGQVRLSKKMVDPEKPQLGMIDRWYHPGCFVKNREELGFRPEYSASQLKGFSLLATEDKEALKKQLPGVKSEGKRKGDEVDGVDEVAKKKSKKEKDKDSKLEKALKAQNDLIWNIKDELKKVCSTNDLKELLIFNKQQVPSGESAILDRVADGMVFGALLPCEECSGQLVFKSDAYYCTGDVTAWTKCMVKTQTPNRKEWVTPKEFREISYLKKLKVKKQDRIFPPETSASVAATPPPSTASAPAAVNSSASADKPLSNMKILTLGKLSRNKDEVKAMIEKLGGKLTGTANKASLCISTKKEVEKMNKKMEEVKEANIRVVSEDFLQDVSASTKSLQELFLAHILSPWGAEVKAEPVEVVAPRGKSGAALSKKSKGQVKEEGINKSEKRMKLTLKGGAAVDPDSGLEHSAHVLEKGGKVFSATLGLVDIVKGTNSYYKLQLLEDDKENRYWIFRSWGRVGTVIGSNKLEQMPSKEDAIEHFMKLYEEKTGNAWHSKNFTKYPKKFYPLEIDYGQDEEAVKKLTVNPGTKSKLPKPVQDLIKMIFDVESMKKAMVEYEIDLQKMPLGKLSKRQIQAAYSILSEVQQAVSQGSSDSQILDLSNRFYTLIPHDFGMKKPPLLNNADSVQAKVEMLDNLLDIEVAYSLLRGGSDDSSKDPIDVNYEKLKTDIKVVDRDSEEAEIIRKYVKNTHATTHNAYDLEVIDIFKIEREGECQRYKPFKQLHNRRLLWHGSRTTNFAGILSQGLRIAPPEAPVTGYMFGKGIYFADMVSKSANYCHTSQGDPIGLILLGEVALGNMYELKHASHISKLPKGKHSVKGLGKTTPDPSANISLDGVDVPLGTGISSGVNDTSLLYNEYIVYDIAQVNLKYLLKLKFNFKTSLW", "assay": "PASTA biochemical PARP screening assay, PARP1", "settings": "in words"}, "[3]": {"molecular_target": "PARP2 (Homo sapiens, UniProt Q9UGN5)", "sequence (Q9UGN5 whole entry)": "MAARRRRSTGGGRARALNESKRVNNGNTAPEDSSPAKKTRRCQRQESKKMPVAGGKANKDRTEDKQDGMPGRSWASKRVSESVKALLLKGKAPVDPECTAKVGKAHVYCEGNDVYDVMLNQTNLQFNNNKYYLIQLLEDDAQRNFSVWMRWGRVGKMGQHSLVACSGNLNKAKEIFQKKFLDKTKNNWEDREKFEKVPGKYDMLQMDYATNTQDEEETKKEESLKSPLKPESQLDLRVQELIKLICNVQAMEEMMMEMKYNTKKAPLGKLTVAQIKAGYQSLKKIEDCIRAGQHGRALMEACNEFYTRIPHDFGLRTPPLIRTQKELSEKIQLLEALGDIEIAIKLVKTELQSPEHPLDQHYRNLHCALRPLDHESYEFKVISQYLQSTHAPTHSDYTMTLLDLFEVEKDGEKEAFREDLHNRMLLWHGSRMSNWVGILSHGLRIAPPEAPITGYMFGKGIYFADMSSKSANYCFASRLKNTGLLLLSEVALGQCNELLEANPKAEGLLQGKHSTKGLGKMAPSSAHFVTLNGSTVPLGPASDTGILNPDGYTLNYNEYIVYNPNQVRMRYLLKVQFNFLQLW", "assay": "PASTA biochemical PARP screening assay, PARP2", "settings": "in words"}, "[4]": {"test_system": "other PARP family members", "assay": "PASTA family-wide PARP inhibitor screening, other PARP family members", "type": "biochemical"}, "[5]": {"molecular_target": "T2, PARP7 (Homo sapiens, UniProt Q7Z3E1)", "T2 sequence (Q7Z3E1 1-657)": "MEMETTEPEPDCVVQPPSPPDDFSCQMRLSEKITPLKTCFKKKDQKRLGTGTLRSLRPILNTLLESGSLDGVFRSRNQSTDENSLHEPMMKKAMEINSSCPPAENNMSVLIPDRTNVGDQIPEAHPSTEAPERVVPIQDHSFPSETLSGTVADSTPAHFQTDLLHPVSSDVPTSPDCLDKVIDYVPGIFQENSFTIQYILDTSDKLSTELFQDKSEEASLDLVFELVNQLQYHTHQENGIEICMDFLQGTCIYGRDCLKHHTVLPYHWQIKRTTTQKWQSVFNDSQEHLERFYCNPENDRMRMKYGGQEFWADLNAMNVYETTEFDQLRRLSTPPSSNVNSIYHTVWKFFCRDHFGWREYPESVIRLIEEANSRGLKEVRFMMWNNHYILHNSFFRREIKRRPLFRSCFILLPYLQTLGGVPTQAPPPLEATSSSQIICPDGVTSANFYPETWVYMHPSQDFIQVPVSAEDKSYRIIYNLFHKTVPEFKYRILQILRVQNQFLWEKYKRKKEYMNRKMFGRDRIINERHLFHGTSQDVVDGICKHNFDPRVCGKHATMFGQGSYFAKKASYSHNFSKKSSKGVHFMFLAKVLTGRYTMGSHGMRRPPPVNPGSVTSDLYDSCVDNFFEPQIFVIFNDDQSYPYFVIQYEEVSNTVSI", "assay": "PASTA biochemical PARP screening assay, PARP7", "settings": "in words"}, "[6]": {"test_system": "secreted IFN-β", "assay": "Interferon-β ELISA, CT-26 cells", "type": "cell-based, mouse", "settings": "300 nM, 16 h", "procedure,_shortened": "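CT-26 cells were grown in RPMI-1640 + 10% FBS in 6-well plates. After 24 h, medium was replaced and cells were treated for 16 h with 300 nM test compound, with or without the covalent STING inhibitor H-151 (500 nM). Harvested medium was assayed for IFN-β with a mouse IFN-β ELISA kit. Statistics: one-way ANOVA.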"}, "[7]": {"molecular_target": "T1, PARP1", "settings": "in words; cited from earlier work"}, "[8]": {"molecular_target": "T3, PARP12 (Homo sapiens, UniProt Q9H0J9)", "T3 sequence (Q9H0J9 484-698 limits assumed)": "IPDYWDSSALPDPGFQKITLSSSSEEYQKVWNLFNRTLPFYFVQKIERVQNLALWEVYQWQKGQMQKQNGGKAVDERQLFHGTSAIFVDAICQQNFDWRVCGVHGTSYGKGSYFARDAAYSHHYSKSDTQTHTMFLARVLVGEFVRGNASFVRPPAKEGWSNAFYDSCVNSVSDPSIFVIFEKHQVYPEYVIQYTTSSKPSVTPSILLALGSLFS", "settings": "in words; cited from earlier work"}, "[9]": {"test_system": "PARP7 protein levels", "assay": "Endogenous PARP7 protein levels in CT-26 cells", "type": "cell-based, mouse"}, "[10]": {"test_system": "ISRE luciferase reporter (type I interferon)", "assay": "ISRE luciferase assay in ISRE-Luc CT-26 cells", "type": "cell-based, mouse", "settings": "18 h, saturating doses", "procedure,_shortened": "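ISRE-Luc CT-26 cells were made by lentiviral ISRE-luciferase transduction with 8 μg/mL polybrene and kept under 20 μg/mL puromycin. 1.0 × 10^4 ISRE-Luc or WT CT-26 cells were grown overnight. Test compound was serially diluted in DMSO, then in medium, and added for 18 h. Lysates were read by ONE-Glo luminescence (2 s integration), with the WT CT-26 signal subtracted as background. Curves were four-parameter fits.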"}, "[11]": {"test_system": "STAT1 and pSTAT1", "assay": "STAT1 and pSTAT1", "type": "cell-based, mouse", "settings": "CT-26 cells", "procedure,_shortened": "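CT-26 cells at 75% confluency were treated with test compound at 0.01–1 μM for 16 h (dose-response) or at 0.3 μM over 0–24 h (time course); DMXAA (10 μg/ml, 1 h) served as positive control. Lysis buffer contained protease and phosphatase inhibitors plus 30 μM pan-PARP inhibitor. Bradford-normalized lysates were run on SDS-PAGE and nitrocellulose, probed for STAT1 and phospho-STAT1 Tyr701, detected by HRP chemiluminescence, and bands quantified densitometrically.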"}, "[12]": {"test_system": "CYP1A1 mRNA (AHR target gene)", "assay": "CYP1A1 mRNA levels in MEFs", "type": "cell-based, mouse", "settings": "PARP7−/− MEFs, 1 nM TCDD"}, "[13]": {"settings": "increasing concentrations, 16 h"}},
  "data": [
    {"compound": "Cc1ccc2c(=O)c3cccc(CC(=O)O)c3oc2c1C", "note": "[DMXAA, 5,6-Dimethylxanthenone-4-acetic Acid]", "values": [
      {"measurement": "STING levels", "setting": "[1]", "value": "substantially decreased"},
      {"measurement": "pIRF3", "setting": "[1]", "value": "robustly induced"},
      {"measurement": "pTBK1", "setting": "[1]", "value": "robustly induced"}
    ]},
    {"compound": "N#Cc1ccc(N2CCN(C(=O)c3cc(Cc4n[nH]c(=O)c5ccccc45)ccc3F)CC2)nc1", "note": "[Phthal01]", "values": [
      {"measurement": "potency against PARP1", "setting": "[2]", "value": "double-digit nanomolar"},
      {"measurement": "potency against PARP2", "setting": "[3]", "value": "double-digit nanomolar"},
      {"measurement": "fold more potent against PARP7 compared to all other PARP family members", "setting": "[4]; other than PARP1 and PARP2", "value": "at least 12 fold"},
      {"measurement": "potency against PARP7", "setting": "[5]", "value": "double-digit nanomolar"}
    ]},
    {"compound": "C[C@@H](COCCC(=O)N1CCN(c2ncc(C(F)(F)F)cn2)CC1)Nc1cn[nH]c(=O)c1C(F)(F)F", "note": "[RBN-2397]", "values": [
      {"measurement": "levels of secreted IFN-β", "setting": "[6]", "value": "to a greater extent than KMR-206"},
      {"measurement": "inhibition of PARP1, previous study", "setting": "[7]", "value": "double digit nanomolar inhibition"},
      {"measurement": "IC50", "setting": "[4]; read-out: IC50 most other PARP family members (does not inhibit up to)", "value": "> 3", "unit": "µM"},
      {"measurement": "inhibition of PARP12, previous study", "setting": "[8]", "value": "double digit nanomolar inhibition"},
      {"measurement": "time of maximal PARP7 protein levels after addition", "setting": "[9]; 0.3 μM time-course", "value": "~ 16 h"},
      {"measurement": "endogenous PARP7 levels", "setting": "[9]; [13]", "value": "dramatically increased"},
      {"measurement": "increase in PARP7 protein abundance compared to KMR-206", "setting": "[9]; saturating doses", "value": 2, "unit": "fold"},
      {"measurement": "magnitude of ISRE luciferase response compared to KMR-206", "setting": "[10]", "value": "~ 2 fold"},
      {"measurement": "time of noticeable increase in STAT1", "setting": "[11]; 300 nM", "value": 16, "unit": "h"},
      {"measurement": "time of noticeable increase in pSTAT1", "setting": "[11]; 300 nM", "value": 4, "unit": "h"},
      {"measurement": "STAT1 and pSTAT1 levels", "setting": "[11]; [13]", "value": "dose-dependently increased"}
    ]},
    {"compound": "Clc1cc2c(cc1Cl)Oc1cc(Cl)c(Cl)cc1O2", "note": "[TCDD, 2,3,7,8-tetrachlorodibenzo-p-dioxin]", "values": [
      {"measurement": "CYP1A1 mRNA levels, TCDD alone", "setting": "[12]", "value": "robust induction of CYP1A1"}
    ]}
  ]
}
